Results on 6 molecules are retold here after ChEMBL document CHEMBL4184277, “Substitution of terminal amide with 1H-1,2,3-triazole: Identification of unexpected class of potent antibacterial agents” (2018).

SMILES strings stand for the structures. In brackets after ≈: the same amount, converted by molar mass. Activity calls are given as the source filed them. No cut-off for these calls is given here.

The subject of one assay is Bacillus subtilis. As to the kind of experiment: Antibacterial activity against Bacillus subtilis ATCC 9372 after 24 hrs by broth microdilution method. The class given is functional. The note with it: ATCC 9372, 24 h. The method in brief: (§1)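 Broth microdilution run to the standard NCCLS-recommended procedure, applied to all newly synthesized compounds, with a panel that included four Gram-positive strains.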
On the technique in general: Broth dilution looks for growth in wells or tubes with falling amounts of substance.

The subject of assay [1] is Staphylococcus aureus. Put plainly: Antibacterial activity against Staphylococcus aureus ATCC 25923 after 24 hrs by broth microdilution method. The class given is functional. The note with it: ATCC 25923, 24 h. The method, boiled down:
as §1

Assay [2] has as its system Staphylococcus aureus. As to the kind of experiment: Antibacterial activity against penicillin-resistant Staphylococcus aureus after 24 hrs by broth microdilution method. The class given is functional.
Assay [3] has as its system Staphylococcus aureus. Put plainly: Antibacterial activity against methicillin-resistant Staphylococcus aureus ATCC 43300 after 24 hrs by broth microdilution method. The class given is functional. The settings on record: ATCC 43300, 24 h.
The subject of the next assay is Escherichia coli. Put plainly: Antibacterial activity against Escherichia coli ATCC 25922 after 24 hrs by broth microdilution method. The settings on record: ATCC 25922, 24 h. The class given is functional. The method, boiled down:
as §1

A further assay deals with Klebsiella pneumoniae. As to the kind of experiment: Antibacterial activity against Klebsiella pneumoniae ATCC 700603 after 24 hrs by broth microdilution method. The class given is functional. The note with it: Klebsiella pneumoniae, 700603, 24 h. The method in brief: as §1
The target of assay [4] is T1, Cell division protein FtsZ (Bacillus subtilis) (UniProt A5Z1V5).
T1 sequence (whole entry): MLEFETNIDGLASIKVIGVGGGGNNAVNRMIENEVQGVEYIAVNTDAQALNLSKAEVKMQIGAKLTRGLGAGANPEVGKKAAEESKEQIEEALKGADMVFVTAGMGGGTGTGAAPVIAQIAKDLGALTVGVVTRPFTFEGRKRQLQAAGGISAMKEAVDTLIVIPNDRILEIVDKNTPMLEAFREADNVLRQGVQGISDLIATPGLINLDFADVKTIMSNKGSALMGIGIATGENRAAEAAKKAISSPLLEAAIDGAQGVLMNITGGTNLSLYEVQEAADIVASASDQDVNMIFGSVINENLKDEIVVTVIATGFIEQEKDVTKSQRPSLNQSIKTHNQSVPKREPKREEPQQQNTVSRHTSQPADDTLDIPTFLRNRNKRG
Put plainly: Inhibition of FtsZ in Bacillus subtilis ATCC 9372 assessed as filamentation.

The target of assay [5] is T2, Cell division protein FtsZ (Staphylococcus aureus) (UniProt P0A031).
T2 sequence (whole entry): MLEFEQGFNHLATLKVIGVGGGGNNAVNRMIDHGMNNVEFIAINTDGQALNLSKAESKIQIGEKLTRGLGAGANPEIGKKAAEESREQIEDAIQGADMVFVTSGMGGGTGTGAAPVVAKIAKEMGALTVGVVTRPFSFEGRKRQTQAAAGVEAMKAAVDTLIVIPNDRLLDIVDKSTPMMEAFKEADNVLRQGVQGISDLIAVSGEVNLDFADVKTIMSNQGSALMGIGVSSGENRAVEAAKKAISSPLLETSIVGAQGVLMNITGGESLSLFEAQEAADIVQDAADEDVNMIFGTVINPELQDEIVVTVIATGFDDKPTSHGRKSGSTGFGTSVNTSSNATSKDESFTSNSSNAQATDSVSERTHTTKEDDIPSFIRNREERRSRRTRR
As to the kind of experiment: Inhibition of FtsZ in Staphylococcus aureus assessed as ballooning.

In assay [6] the target is T1, Cell division protein FtsZ (Bacillus subtilis). Put plainly: Inhibition of FtsZ in Bacillus subtilis ATCC 9372 assessed as filamentation at 1 ug/ml.

For the molecule `CCCCC(CC)COc1ccc(-c2c[nH]nn2)cc1` (stereo not drawn), the MIC with Bacillus subtilis was 2 µg/mL (≈ 7.32 µM); in the assay on Staphylococcus aureus [1] it was 4 µg/mL (≈ 14.6 µM); in the assay on Staphylococcus aureus [2] it was 4 µg/mL (≈ 14.6 µM); in the assay on Staphylococcus aureus [3], 4 µg/mL (≈ 14.6 µM); with Escherichia coli it was above 64 µg/mL; against Klebsiella pneumoniae, 4 µg/mL (≈ 14.6 µM). Also, the inhibition entry in assay [4] was “inactive”. Further, the inhibition entry in assay [5] is “Active”.
With `CCCCC(CC)COc1cccc(-c2n[nH]c(=O)o2)c1` (racemic), the MIC in the assay with Bacillus subtilis is 4 µg/mL (≈ 13.8 µM); with Staphylococcus aureus [1] it was 4 µg/mL (≈ 13.8 µM); in the assay on Staphylococcus aureus [2], 8 µg/mL (≈ 27.6 µM); against Staphylococcus aureus [3], 8 µg/mL (≈ 27.6 µM); with Escherichia coli, above 64 µg/mL; in the assay with Klebsiella pneumoniae, 4 µg/mL (≈ 13.8 µM). For the same molecule, the inhibition entry in [4] is “inactive”. Further, the inhibition entry in assay [5] is “Active”.
With `CCCCCCCCOc1cccc(-c2c[nH]nn2)c1`, the MIC in the assay with Bacillus subtilis is 2 µg/mL (≈ 7.32 µM); in the assay on Staphylococcus aureus [1] it was 4 µg/mL (≈ 14.6 µM); against Staphylococcus aureus [2], 4 µg/mL (≈ 14.6 µM); against Staphylococcus aureus [3], 4 µg/mL (≈ 14.6 µM); against Escherichia coli, above 64 µg/mL; in the assay with Klebsiella pneumoniae, 4 µg/mL (≈ 14.6 µM). Also, in assay [4], the inhibition entry is “inactive”. In addition, the inhibition result in assay [5] is “Active”.
On to `CCCCC(CC)COc1cccc(Cn2cncn2)c1` (racemic), for which the minimum inhibitory concentration (MIC) in the assay on Bacillus subtilis is 16 µg/mL (≈ 55.7 µM); with Staphylococcus aureus [1], 16 µg/mL (≈ 55.7 µM); with Staphylococcus aureus [2], 32 µg/mL (≈ 111 µM); against Staphylococcus aureus [3] it was 32 µg/mL (≈ 111 µM); in the assay with Escherichia coli, above 64 µg/mL; in the assay with Klebsiella pneumoniae it was 16 µg/mL (≈ 55.7 µM). Further, the inhibition entry in [4] was “inactive”. Also, the inhibition entry in assay [5] is “Active”.
On to `CCCCC(CC)COc1ccccc1-c1c[nH]nn1` (stereo not drawn), for which the MIC in the assay on Bacillus subtilis is 8 µg/mL (≈ 29.3 µM); in the assay on Staphylococcus aureus [1], 8 µg/mL (≈ 29.3 µM); against Staphylococcus aureus [2], 8 µg/mL (≈ 29.3 µM); with Staphylococcus aureus [3] it was 8 µg/mL (≈ 29.3 µM); in the assay with Escherichia coli, above 64 µg/mL; against Klebsiella pneumoniae, 8 µg/mL (≈ 29.3 µM). The inhibition result in assay [4] is “inactive”. For the same molecule, in assay [5], the inhibition entry is “Active”.
For `CCCCC(CC)COc1cccc(-c2c[nH]nn2)c1` (racemic), the MIC with Bacillus subtilis was 2 µg/mL (≈ 7.32 µM); against Staphylococcus aureus [1] it was 2 µg/mL (≈ 7.32 µM); with Staphylococcus aureus [2] it was 4 µg/mL (≈ 14.6 µM); against Staphylococcus aureus [3], 4 µg/mL (≈ 14.6 µM); against Escherichia coli, above 64 µg/mL; against Klebsiella pneumoniae, 4 µg/mL (≈ 14.6 µM). Besides, the inhibition entry in assay [6] was “inactive”. The inhibition entry in [5] is “Active”.

Usually MIC stands for the least concentration at which growth counts as inhibited.
